From ChEMBL document CHEMBL4765448, “Multiple biological active 4-aminopyrazoles containing trifluoromethyl and their 4-nitroso-precursors: Synthesis and evaluation” (Eur J Med Chem, 2020)
Values after ≈ are worked out from the molar mass of the structure shown. Active and inactive are the calls of the source. No cut-off for these calls is given here.

Legend:
[1] = tested on: Mycobacterium tuberculosis; experiment: Antitubercular activity against Mycobacterium tuberculosis H37Rv; format: functional
Method in brief: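 Mycobacterium tuberculosis strain H37Rv; minimum inhibitory concentration (MIC) taken as the lowest level needed to inhibit bacterial growth; isoniazid and pyrazinamide served as reference drugs.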

[2] = tested on: Neisseria gonorrhoeae; experiment: Antibacterial activity against Neisseria gonorrhoeae; format: functional
[3] = tested on: Escherichia coli; experiment: Antibacterial activity against Escherichia coli; format: functional
[4] = tested on: Klebsiella pneumoniae; experiment: Antibacterial activity against Klebsiella pneumoniae; format: functional
[5] = tested on: Citrobacter braakii; experiment: Antibacterial activity against Citrobacter braakii; format: functional
[6] = tested on: Proteus vulgaris; experiment: Antibacterial activity against Proteus vulgaris; format: functional
[7] = tested on: Serratia marcescens; experiment: Antibacterial activity against Serratia marcescens; format: functional
[8] = tested on: Shigella flexneri; experiment: Antibacterial activity against Shigella flexneri; format: functional
[9] = tested on: Pseudomonas aeruginosa; experiment: Antibacterial activity against Pseudomonas aeruginosa; format: functional
[10] = tested on: Streptococcus pyogenes; experiment: Antibacterial activity against Streptococcus pyogenes; format: functional
[11] = tested on: Staphylococcus aureus; experiment: Antibacterial activity against Staphylococcus aureus; format: functional
[12] = tested on: Trichophyton rubrum; experiment: Antifungal activity against Trichophyton rubrum; format: functional
[13] = tested on: Nannizzia gypsea; experiment: Antifungal activity against Trichophyton gypseum; format: functional
[14] = tested on: Trichophyton tonsurans; experiment: Antifungal activity against Trichophyton tonsurans; format: functional
[15] = tested on: Trichophyton interdigitale; experiment: Antifungal activity against Trichophyton mentagrophytes var. interdigitale; format: functional
[16] = tested on: Epidermophyton floccosum; experiment: Antifungal activity against Epidermophyton floccosum; format: functional
[17] = tested on: Microsporum canis; experiment: Antifungal activity against Microsporum canis; format: functional
[18] = tested on: Candida albicans; experiment: Antifungal activity against Candida albicans; format: functional
[19] = Drug metabolism assessed as nitric oxide release in presence of rat plasma by Griess reagent based assay; format: cell-free
[20] = Drug metabolism assessed as nitric oxide release in absence of rat plasma by Griess reagent based assay; format: cell-free
[21] = tested on: Rattus norvegicus; experiment: Analgesic activity in rat assessed as prolongation of latency period at 15 mg/kg, ip measured after 1 hr by hot-plate test relative to control; format: functional
Method in brief: (§1)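 Hot-plate test in rats. Compounds were given by intraperitoneal injection. Latency was read at 1 h and, for some compounds, also at 2 h after dosing. Results are expressed as % prolongation of the latent period versus vehicle-treated control. Significance was given as p-values.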

[22] = tested on: Rattus norvegicus; experiment: Analgesic activity in rat assessed as prolongation of latency period at 15 mg/kg, ip measured after 2 hrs by hot-plate test relative to control; format: functional; method in brief: as §1
[23] = tested on: Rattus norvegicus; experiment: Antiinflammatory activity in rat model of carrageenan-induced paw edema assessed as inhibition of hind paw swelling at 15 mg/kg, ip measured after 5 hrs; format: functional, organism-based
[24] = tested on: Staphylococcus aureus; experiment: Antibacterial activity against methicillin resistant Staphylococcus aureus; format: functional
[25] = tested on: Trichophyton violaceum; experiment: Antifungal activity against Trichophyton violaceum; format: functional
[26] = Antioxidant activity assessed as trolox equivalent of ABTS radical scavenging activity measured after 1 hr by UV-vis spectrophotometric method; format: functional
Method in brief: (§2)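 ABTS cation-radical decolorization was read spectrophotometrically as the fall in absorbance after 1 h. Trolox was the reference. TEAC was taken as the ratio of concentration-response slopes, test/Trolox, and IC50 was also derived. Data are mean ± SEM, n = 3.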

[27] = Antioxidant activity assessed as AAPH scavenging activity by measuring residual fluorescence at 10 uM measured at 1 min interval for 30 mins by ORAC fluorescein assay relative to control; format: functional
Method in brief: (§3)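 ORAC-FL assay with fluorescein as the probe and AAPH as the peroxyl radical generator. The loss of fluorescence over time was followed, and the result is given as % fluorescence restored at 10 and 50 µM. Each value is the mean of two independent experiments.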

[28] = Antioxidant activity assessed as AAPH scavenging activity by measuring residual fluorescence at 50 uM measured at 1 min interval for 30 mins by ORAC fluorescein assay relative to control; format: functional; method in brief: as §3
[29] = tested on: Erythrocyte; experiment: Antioxidant activity in human erythrocytes assessed as protection against AAPH-induced hemolysis at 50 uM preincubated for 20 mins followed by AAPH addition and measured after 2 hrs by spectrophotometric method relative to control; format: functional; conditions: time 140 min, 2.333 h
Method in brief: (§4)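 Erythrocyte hemolysis assay with AAPH as the free-radical initiator, testing 50 and 400 µM. Results are expressed as relative protection of membranes against oxidative damage, each the mean of two independent experiments.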

[30] = tested on: Erythrocyte; experiment: Antioxidant activity in human erythrocytes assessed as protection against AAPH-induced hemolysis at 400 uM preincubated for 20 mins followed by AAPH addition and measured after 2 hrs by spectrophotometric method relative to control; format: functional; conditions: time 140 min, 2.333 h; method in brief: as §4
[31] = tested on: HeLa; experiment: Cytotoxicity against human HeLa cells; format: functional, cell-based
[32] = tested on: NHDF; experiment: Cytotoxicity against HDF cells; format: cell-based, Homo sapiens; conditions: Homo sapiens, NHDF; read-out: IC50
[33] = Selectivity index, ratio of IC50 for HDF cells to IC50 for human HeLa cells; format: toxicity; conditions: HDF cells versus HeLa cells, read-out: Ratio IC50
[34] = tested on: Rattus norvegicus; experiment: Antiinflammatory activity in rat model of carrageenan-induced paw edema assessed as inhibition of hind paw swelling at 15 mg/kg, ip measured after 1 hr relative to control; format: functional
[35] = tested on: Rattus norvegicus; experiment: Antiinflammatory activity in rat model of carrageenan-induced paw edema assessed as inhibition of hind paw swelling at 15 mg/kg, ip measured after 3 hrs relative to control; format: functional
[36] = Acute toxicity in mouse at 150 mg/kg, ip administered as single dose; format: organism-based; conditions: in vivo
Method in brief: (§5)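 Mice, single intraperitoneal dose, following OECD Guideline for testing of chemicals; three mice per dose level; doses tested 10–300 mg/kg. Read-out is the number of survivors out of 3, used to estimate the expected LD50 range.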

[37] = Acute toxicity in mouse at 300 mg/kg, ip administered as single dose; format: organism-based; conditions: in vivo; method in brief: as §5
[38] = Antioxidant activity assessed as ABTS radical scavenging activity measured after 1 hr by UV-vis spectrophotometric method; format: functional; method in brief: as §2
[39] = Acute toxicity in mouse at 75 mg/kg, ip administered as single dose; format: organism-based; conditions: in vivo; method in brief: as §5
[40] = Acute toxicity in mouse at 10 mg/kg, ip administered as single dose; format: organism-based; conditions: in vivo; method in brief: as §5

In the case of Cn1nc(C(F)(F)F)c(N=O)c1-c1cccs1, the MIC [1] is reported as 12.5 µg/mL (≈ 47.9 µM), the MIC [2] is reported as 500 µg/mL (≈ 1910 µM) and the MIC [3] is reported as 500 µg/mL (≈ 1910 µM). For the same molecule, the MIC [4] was > 500 µg/mL, the MIC [5] was > 500 µg/mL and the MIC [6] was > 500 µg/mL. The MIC [7] was > 500 µg/mL, the MIC [8] was > 500 µg/mL and the MIC [9] was > 500 µg/mL. For the same molecule, the MIC [10] was > 500 µg/mL, the MIC [11] was > 500 µg/mL and the MIC [12] was 12.5 µg/mL (≈ 47.9 µM). The MIC [13] was 50 µg/mL (≈ 191 µM), the MIC [14] was 50 µg/mL (≈ 191 µM) and the MIC [15] was 25 µg/mL (≈ 95.7 µM). For the same molecule, the MIC [16] was 50 µg/mL (≈ 191 µM), the MIC [17] was 25 µg/mL (≈ 95.7 µM) and the MIC [18] was 25 µg/mL (≈ 95.7 µM). For the same molecule, the Drug metabolism [19] was “Metabolite detected”, the Drug metabolism [20] was “Metabolite not detected” and the Activity [21] was 29.8%. The Activity [22] was 43.8% and the Activity [23] was “Active”.

In the case of O=Nc1c(C(F)(F)F)n[nH]c1-c1ccccc1, the MIC [1] is reported as 0.36 µg/mL (≈ 1.49 µM), the MIC [2] is reported as 62.5 µg/mL (≈ 259 µM) and the MIC [3] is reported as 62.5 µg/mL (≈ 259 µM). For the same molecule, the MIC [4] was 62.5 µg/mL (≈ 259 µM), the MIC [5] was 62.5 µg/mL (≈ 259 µM) and the MIC [6] was 31.2 µg/mL (≈ 129 µM). The MIC [7] was 62.5 µg/mL (≈ 259 µM), the MIC [8] was 31.2 µg/mL (≈ 129 µM) and the MIC [9] was 125 µg/mL (≈ 518 µM). The MIC [10] was 7.8 µg/mL (≈ 32.3 µM), the MIC [11] was 31.2 µg/mL (≈ 129 µM) and the MIC [24] was 62.5 µg/mL (≈ 259 µM). The MIC [12] was > 200 µg/mL, the MIC [13] was > 200 µg/mL and the MIC [14] was > 200 µg/mL. The MIC [25] was > 200 µg/mL, the MIC [15] was > 200 µg/mL and the MIC [16] was > 200 µg/mL. For the same molecule, the MIC [17] was > 200 µg/mL, the MIC [18] was 100 µg/mL (≈ 415 µM) and the Activity [26] was “inactive”. The Activity [27] was -80.4%, the Activity [28] was -119% and the “fold change (FC)” value [29] was 0.99. The “fold change (FC)” value [30] was 1.05, the Activity [31] was “Dose-dependent effect” and the IC50 ([31]; Homo sapiens, HeLa, read-out: IC50) was 1860 nM. The IC50 [32] was 1420 nM, the selectivity ratio [33] was 0.76 and the inhibition [34] was “inactive”. The inhibition in vivo at 15 mg/kg [35] was 32%, the Activity [21] was 51.7% and the Activity [23] was “Active”.

In the case of O=[N+]([O-])O[C@H]1CO[C@H]2[C@@H]1OC[C@H]2O[N+](=O)[O-], the Drug metabolism [20] is reported as “Metabolite detected”.

With Cc1ccc(-c2[nH]nc(C(F)(F)F)c2N=O)cc1 the Activity [26] was 0.02 equiv, the Activity [27] was -60% and the Activity [28] was -99.8%. The “fold change (FC)” value [29] was 1.03, the “fold change (FC)” value [30] was 1.03 and the Activity [21] was “inactive”. For the same molecule, the Activity [22] was “inactive”, the Activity [23] was “Active” and the Activity [36] was “Non-Toxic”.

O=Nc1c(C(F)(F)F)n[nH]c1-c1ccco1 showed an MIC [1] of 6.2 µg/mL (≈ 26.8 µM), an MIC [2] of 15.6 µg/mL (≈ 67.5 µM) and an MIC [3] of 62.5 µg/mL (≈ 270 µM). It also gave an MIC [4] of 125 µg/mL (≈ 541 µM), an MIC [5] of 125 µg/mL (≈ 541 µM) and an MIC [6] of 62.5 µg/mL (≈ 270 µM). The MIC [7] was 125 µg/mL (≈ 541 µM), the MIC [8] was 125 µg/mL (≈ 541 µM) and the MIC [9] was > 500 µg/mL. The MIC [10] was 7.8 µg/mL (≈ 33.7 µM), the MIC [11] was 31.2 µg/mL (≈ 135 µM) and the MIC [24] was 15.6 µg/mL (≈ 67.5 µM). For the same molecule, the MIC [12] was 12.5 µg/mL (≈ 54.1 µM), the MIC [13] was 25 µg/mL (≈ 108 µM) and the MIC [14] was 50 µg/mL (≈ 216 µM). The MIC [15] was 50 µg/mL (≈ 216 µM), the MIC [16] was 50 µg/mL (≈ 216 µM) and the MIC [17] was 12.5 µg/mL (≈ 54.1 µM). The MIC [18] was 25 µg/mL (≈ 108 µM), the Activity [26] was 0.02 equiv and the Activity [23] was “Active”. The Activity [37] was “Toxic”.

In the case of Cl.Nc1c(C(F)(F)F)n[nH]c1-c1cccs1, the MIC [2] is reported as 62.5 µg/mL, the MIC [3] is reported as > 250 µg/mL and the MIC [4] is reported as > 250 µg/mL. The MIC [5] was > 250 µg/mL, the MIC [6] was > 250 µg/mL and the MIC [7] was > 250 µg/mL. The MIC [8] was > 250 µg/mL, the MIC [9] was > 250 µg/mL and the MIC [10] was > 250 µg/mL. The MIC [11] was > 250 µg/mL, the MIC [12] was 200 µg/mL and the MIC [13] was > 200 µg/mL. The MIC [14] was > 200 µg/mL, the MIC [25] was > 200 µg/mL and the MIC [15] was > 200 µg/mL. For the same molecule, the MIC [16] was 200 µg/mL, the MIC [17] was 200 µg/mL and the MIC [18] was > 200 µg/mL. For the same molecule, the IC50 [38] was 13300 nM, the Activity [36] was “Toxic” and the Activity [39] was “Toxic”. The Activity [40] was “Non-Toxic”.
